Measurements of several laboratories.
Compare with care: the assays were run in different laboratories.
Target: Dual specificity mitogen-activated protein kinase kinase 1 (MAP2K1, Homo sapiens, UniProt Q02750)

SMILES | observed | technique | tested at | remaining binding
CCN(CC)CCNC(=O)c1c(C)[nH]c(/C=C2\C(=O)Nc3ccc(F)cc32)c1C | cell-free assay | competition with immobilised ligand | 0.1 µM | 51%
O=C(c1ccc(Nc2ncc(Cl)c(-c3cc4ccccc4s3)n2)cc1)N1CCC(N2CCCC2)CC1 | binding | competition with immobilised ligand | 1 µM | 21%
FC(F)(F)Oc1cccc(-c2cnc3ccc(-c4ccncc4)nn23)c1 | cell-free assay | competition with immobilised ligand | 5 µM | 70%
Cc1noc([C@H]2C[C@@H](c3ccc(C(F)(F)F)cc3)CN(C(=O)N3CCS(=O)(=O)C3)C2)n1 | cell-free assay | competition with immobilised ligand | 1 µM | 100%
Cc1ccc(NC(=O)c2ccc(CN3CCN(C)CC3)cc2)cc1Nc1nccc(-c2cccnc2)n1 | cell-free assay | competition with immobilised ligand | 0.1 µM | 95%
C=CC(=O)N1CCC(C(=O)NCC(=O)N2CCN(c3nc(-c4cnc(N)nc4C(F)F)nc(N4CCOCC4)n3)CC2)CC1 | binding | competition with immobilised ligand | 1 µM | 69%
COc1cc2ncnc(Nc3ccc(F)c(Cl)c3)c2cc1OCCCN1CCOCC1 | cell-free assay | competition with immobilised ligand | 10 µM | 83%
C[C@H]1CCN(c2nccc(-c3cnn4ncccc34)n2)C1 | binding | competition with immobilised ligand | 1 µM | 66%
O=C(NCC1CCOCC1)c1n[nH]cc1NC(=O)c1c(F)cccc1F | binding | competition with immobilised ligand | 1 µM | 100%
CN(C)c1ncc(F)c(-c2cnn3ncccc23)n1 | binding | competition with immobilised ligand | 1 µM | 78%
COC(=O)Nc1nc2cc(C(=O)c3ccccc3)ccc2[nH]1 | cell-free assay | competition with immobilised ligand | 0.1 µM | 100%
CC(C)(C)c1ccc(-c2nc(CBr)nn2-c2cccc(O)c2)cc1 | cell-free assay | competition with immobilised ligand | 10 µM | 83%
COc1cnc(Nc2cccc(S(N)(=O)=O)c2)nc1N1CCN(c2ccccc2)CC1 | binding | competition with immobilised ligand | 1 µM | 90%
C[C@@H](c1cccc(C#N)c1)n1cc(Cl)cc(C(N)=O)c1=N | cell-free assay | competition with immobilised ligand | 1 µM | 80%
O=C(c1ccc(Nc2nccc(-c3cc4ccccc4s3)n2)cc1)N1CCC(N2CCCC2)CC1 | binding | competition with immobilised ligand | 1 µM | 54%
COc1ccc2c(c1)O[C@@H](c1ccc(OC)c(OC)c1)C[C@H]2NC(=O)C1(c2ccc3c(c2)OC(F)(F)O3)CC1 | cell-free assay | competition with immobilised ligand | 1 µM | 86%

SMILES | observed | technique | tested at | remaining binding
c1cnn2ncc(-c3ccnc(N4CCC45COC5)n3)c2c1 | binding | competition with immobilised ligand | 1 µM | 69%
O=C(NCCCN1CCOCC1)c1ccc(Nc2ncc(Cl)c(-c3ccc(Cl)s3)n2)cc1 | binding | competition with immobilised ligand | 1 µM | 63%
CN(CCCC(F)(F)F)c1nccc(-c2cnn3ncccc23)n1 | binding | competition with immobilised ligand | 1 µM | 99%
O=C(NCc1ncc(C(F)(F)F)cc1Cl)c1ccc2c(c1)C1(CCS(=O)(=O)CC1)[C@@H](C1CC1)N2S(=O)(=O)c1ccc(F)cc1 | cell-free assay | competition with immobilised ligand | 1 µM | 91%
CNC(=O)c1cc(Oc2ccc(NC(=O)Nc3ccc(Cl)c(C(F)(F)F)c3)cc2)ccn1 | cell-free assay | competition with immobilised ligand | 0.1 µM | 100%
CC(=O)Nc1c(C(C)=O)c(=O)n(C)c2nc(-c3ccc(Cl)cc3Cl)c(-c3ccc(Cl)cc3)cc12 | cell-free assay | competition with immobilised ligand | 1 µM | 100%
CN1CC[C@H](c2c(O)cc(O)c3c(=O)cc(-c4ccccc4Cl)oc23)[C@H](O)C1 | cell-free assay | competition with immobilised ligand | 10 µM | 92%
C[C@H](c1ccc(F)cc1)N(Cc1cccc(C(=O)O)c1)C(=O)c1cnc2ccccc2c1 | cell-free assay | competition with immobilised ligand | 1 µM | 100%
COc1ncc2cc3ccccc3nc2c1C#N | cell-free assay | competition with immobilised ligand | 5 µM | 90%
Cc1c(-c2ccccc2)oc2c(C(=O)OCCN3CCCCC3)cccc2c1=O | cell-free assay | competition with immobilised ligand | 10 µM | 95%
COc1ccc2cc(OCC3(C(=O)O)CN(C(=O)c4ccc(F)cc4)C3)ccc2c1 | cell-free assay | competition with immobilised ligand | 1 µM | 100%
Cc1cnn2ncc(-c3ccnc(N(C)C)n3)c2c1 | binding |  | 1 µM | 82%
Nc1ncc2c(n1)-c1c([nH]c3ccc(C#CC4CC4)cc13)CCCC2 | binding | competition with immobilised ligand | 1 µM | 100%
C[C@@H]1CN(c2ccc3ncc(-c4ccc5[nH]nc(C6CC6)c5c4)n3n2)C[C@H](C)O1 | binding | competition with immobilised ligand | 50 nM | 80%
O=C(N1CCS(=O)(=O)CC1)N1C[C@H](c2ccc(OC(F)(F)F)cc2)C[C@H](c2nc(C3CC3)no2)C1 | cell-free assay | competition with immobilised ligand | 1 µM | 91%
CS(=O)(=O)CCNCc1ccc(-c2ccc3ncnc(Nc4ccc(OCc5cccc(F)c5)c(Cl)c4)c3c2)o1 | cell-free assay | competition with immobilised ligand | 10 µM | 87%
